Activity calls are given as the source filed them. The rule behind the calls is not given here.
Legend:
[1] = molecular target: Vascular endothelial growth factor receptor 2 (Homo sapiens, UniProt P35968); assay: Inhibition of KDR
[2] = Inhibition of GSK3
[3] = molecular target: MAP kinase-activated protein kinase 2 (Homo sapiens, UniProt P49137); assay: Inhibition of MK2
[4] = molecular target: RAC-alpha serine/threonine-protein kinase (Homo sapiens, UniProt P31749); assay: Inhibition of AKT1
[5] = Volume of distribution in mouse at 5 mg/kg, iv; format: ADME, organism-based; set-up: dose 5 mg/kg, route intravenous; details: in vivo, read-out: Vdss
Method in brief: (§1)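 Nude mice received a single intravenous bolus of 5 mg/kg. Plasma levels of parent and the 11-deacetylated metabolite were followed over time to derive clearance, volume of distribution and half-life.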

LNCaP = assay: Growth inhibition of human LNCap cells; format: functional, cell-based
[6] = molecular target: T1, Phosphatidylinositol 4,5-bisphosphate 3-kinase catalytic subunit alpha isoform (Homo sapiens, UniProt P42336); assay: Inhibition of PI3K expressed in Escherichia coli by microtiter plate-based fluorescence polarization assay
Method in brief: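 Fluorescence polarization assay of PI3K activity with PIP2 substrate. Reactions contained 20 mM Hepes pH 7.5, 2 mM MgCl2, 0.05% CHAPS, 0.01% βME, 20 µM PIP2 and 25 µM ATP, and ran 15–30 min at room temperature. They were stopped with buffer holding 10 nM TAMRA-labeled probe and 40 nM GST-GRP1 (E. coli-expressed detector), then incubated 1–2 h before FP readout.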

[7] = molecular target: Phosphatidylinositol 4,5-bisphosphate 3-kinase catalytic subunit beta isoform (Homo sapiens, UniProt P42338); assay: Inhibition of PI3Kbeta
Method in brief: (§2)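 Fluorescence polarization assay using purchased PI3K enzyme. It was stopped with TAMRA-labeled probe (10 nM) plus GST-GRP1 (40 nM), incubated 1–2 h, and FP was read.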

[8] = Antitumor activity against human U87MG cells xenografted mouse administered intravenously once a week for two weeks; format: functional, U-87MG ATCC; details: U-87 MG, iv, 336 h, read-out: MED
Method in brief: (§3)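 Nude mice bearing U87MG glioma xenografts; compound in PBS given intravenously on the stated schedule for 2 weeks. Tumor growth was monitored twice a week, and tumor volume was determined by a previously described method. Efficacy was expressed as minimum efficacious dose.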

[9] = Antitumor activity against human U87MG cells xenografted mouse administered intravenously twice a week for two weeks; format: functional, U-87MG ATCC; details: U-87 MG, iv, 336 h, read-out: MED; method in brief: as §3
[10] = molecular target: T2, Inhibitor of nuclear factor kappa-B kinase subunit beta (Homo sapiens, UniProt O14920); assay: Inhibition of IKK-beta
T2 sequence (O14920 whole entry): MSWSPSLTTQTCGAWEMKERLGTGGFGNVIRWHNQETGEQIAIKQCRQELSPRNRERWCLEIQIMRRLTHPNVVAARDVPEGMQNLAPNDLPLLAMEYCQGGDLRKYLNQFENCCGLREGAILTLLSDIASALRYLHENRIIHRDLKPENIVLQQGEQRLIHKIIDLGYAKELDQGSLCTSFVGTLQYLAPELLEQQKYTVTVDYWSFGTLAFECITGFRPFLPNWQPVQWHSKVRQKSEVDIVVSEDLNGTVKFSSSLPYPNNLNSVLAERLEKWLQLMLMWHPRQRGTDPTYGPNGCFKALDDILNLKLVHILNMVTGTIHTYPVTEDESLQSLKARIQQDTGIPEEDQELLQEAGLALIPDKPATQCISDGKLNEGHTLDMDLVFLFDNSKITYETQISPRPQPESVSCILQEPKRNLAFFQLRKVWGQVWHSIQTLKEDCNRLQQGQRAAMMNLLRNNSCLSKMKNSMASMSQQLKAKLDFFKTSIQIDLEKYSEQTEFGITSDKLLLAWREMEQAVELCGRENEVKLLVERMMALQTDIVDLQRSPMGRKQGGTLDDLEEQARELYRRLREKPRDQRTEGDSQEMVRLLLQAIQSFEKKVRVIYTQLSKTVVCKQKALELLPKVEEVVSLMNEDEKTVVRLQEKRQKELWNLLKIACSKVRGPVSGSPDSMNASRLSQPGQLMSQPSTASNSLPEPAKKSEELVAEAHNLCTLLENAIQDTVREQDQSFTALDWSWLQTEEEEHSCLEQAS

[11] = Half life in mouse at 5 mg/kg, iv; format: ADME, organism-based; set-up: dose 5 mg/kg, route intravenous; details: in vivo; method in brief: as §1
[12] = molecular target: Ribosomal protein S6 kinase beta-1 (Homo sapiens, UniProt P23443); assay: Inhibition of S6K1
[13] = molecular target: Phosphatidylinositol 4,5-bisphosphate 3-kinase catalytic subunit gamma isoform (Homo sapiens, UniProt P48736); assay: Inhibition of PI3Kgamma; method in brief: as §2
[14] = molecular target: Cyclin-dependent kinase 4 (Homo sapiens, UniProt P11802); assay: Inhibition of CDK4
[15] = Clearance in mouse at 5 mg/kg, iv; format: ADME, organism-based; set-up: dose 5 mg/kg, route intravenous; details: in vivo; method in brief: as §1
[16] = Aqueous solubility of the compound; format: physicochemical
[17] = molecular target: Dual specificity mitogen-activated protein kinase kinase 1 (Homo sapiens, UniProt Q02750); assay: Inhibition of MEK1
[18] = Inhibition of IGFR
[19] = molecular target: T1, Phosphatidylinositol 4,5-bisphosphate 3-kinase catalytic subunit alpha isoform; assay: Inhibition of PI3K mediated S6K phosphorylation in PTEN negative human U87MG cells at 30 ng/ml; format: cell-based; details: U-87MG ATCC
Method in brief: (§4)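 PTEN-negative U87MG cells were plated in six-well plates for 24 h, then treated in growth medium for 6 h against a DMSO control. PI3K pathway phosphorylation was then assessed.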

[20] = molecular target: Tyrosine-protein kinase Lyn (Homo sapiens, UniProt P07948); assay: Inhibition of LYN
[21] = molecular target: Mitogen-activated protein kinase kinase kinase 8 (Homo sapiens, UniProt P41279); assay: Inhibition of Tpl2
[22] = molecular target: T3, Phosphatidylinositol 4,5-bisphosphate 3-kinase catalytic subunit delta isoform (Homo sapiens, UniProt O00329); assay: Inhibition of PI3Kdelta; method in brief: as §2
T3 sequence (O00329 whole entry): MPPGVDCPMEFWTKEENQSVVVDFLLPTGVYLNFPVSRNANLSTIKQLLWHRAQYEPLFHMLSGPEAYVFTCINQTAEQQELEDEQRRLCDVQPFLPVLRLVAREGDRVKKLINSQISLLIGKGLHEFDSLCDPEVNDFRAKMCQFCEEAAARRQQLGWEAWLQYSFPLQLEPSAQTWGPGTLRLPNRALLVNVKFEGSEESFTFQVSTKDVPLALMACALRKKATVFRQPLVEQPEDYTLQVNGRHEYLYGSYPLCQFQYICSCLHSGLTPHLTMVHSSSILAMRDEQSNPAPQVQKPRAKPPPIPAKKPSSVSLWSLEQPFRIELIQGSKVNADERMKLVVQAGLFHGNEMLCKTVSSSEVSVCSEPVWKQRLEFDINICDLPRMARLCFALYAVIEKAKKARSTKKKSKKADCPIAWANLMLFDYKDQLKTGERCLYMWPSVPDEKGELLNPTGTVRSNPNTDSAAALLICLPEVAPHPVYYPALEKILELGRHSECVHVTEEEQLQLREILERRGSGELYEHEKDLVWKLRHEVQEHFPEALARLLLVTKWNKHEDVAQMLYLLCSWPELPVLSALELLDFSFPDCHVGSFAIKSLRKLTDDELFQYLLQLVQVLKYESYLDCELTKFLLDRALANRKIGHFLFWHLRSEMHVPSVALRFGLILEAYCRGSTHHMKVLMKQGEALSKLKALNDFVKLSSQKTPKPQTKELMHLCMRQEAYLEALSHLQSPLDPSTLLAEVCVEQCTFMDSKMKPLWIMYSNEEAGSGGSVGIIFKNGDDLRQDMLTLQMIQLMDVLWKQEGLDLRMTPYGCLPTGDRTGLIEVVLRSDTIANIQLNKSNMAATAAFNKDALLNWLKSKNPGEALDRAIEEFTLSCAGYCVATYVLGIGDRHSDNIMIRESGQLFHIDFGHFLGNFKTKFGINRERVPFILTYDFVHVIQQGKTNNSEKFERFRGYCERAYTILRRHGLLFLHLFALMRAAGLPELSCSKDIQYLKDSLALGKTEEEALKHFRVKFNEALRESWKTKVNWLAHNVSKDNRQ

[23] = molecular target: T1, Phosphatidylinositol 4,5-bisphosphate 3-kinase catalytic subunit alpha isoform; assay: Inhibition of PI3K mediated AKT phosphorylation in PTEN negative human U87MG cells at 30 ng/ml; format: cell-based; details: U-87MG ATCC; method in brief: as §4
[24] = molecular target: Serine/threonine-protein kinase mTOR (Homo sapiens, UniProt P42345); assay: Inhibition of mTOR
[25] = Chemical stability at pH 7.4; format: physicochemical; details: buffer, read-out: Stability
Method in brief: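 Compound was incubated with the dipeptide lysine-phenylalanine at pH 7.4. Half-life of amine adduct formation was measured.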

[26] = Antitumor activity against human U87MG cells xenografted mouse administered intravenously thrice a week for two weeks; format: functional, U-87MG ATCC; details: U-87 MG, iv, 336 h, read-out: MED
Method in brief: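 Nude mice bearing U87MG glioma xenografts; dosed iv in PBS at the stated doses and schedules for 2 weeks. Tumor growth was monitored twice weekly, and tumor volume was determined by a previously described method.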

[27] = molecular target: Tyrosine-protein kinase BTK (Homo sapiens, UniProt Q06187); assay: Inhibition of BTK

T1 sequence (P42336 whole entry, canonical isoform): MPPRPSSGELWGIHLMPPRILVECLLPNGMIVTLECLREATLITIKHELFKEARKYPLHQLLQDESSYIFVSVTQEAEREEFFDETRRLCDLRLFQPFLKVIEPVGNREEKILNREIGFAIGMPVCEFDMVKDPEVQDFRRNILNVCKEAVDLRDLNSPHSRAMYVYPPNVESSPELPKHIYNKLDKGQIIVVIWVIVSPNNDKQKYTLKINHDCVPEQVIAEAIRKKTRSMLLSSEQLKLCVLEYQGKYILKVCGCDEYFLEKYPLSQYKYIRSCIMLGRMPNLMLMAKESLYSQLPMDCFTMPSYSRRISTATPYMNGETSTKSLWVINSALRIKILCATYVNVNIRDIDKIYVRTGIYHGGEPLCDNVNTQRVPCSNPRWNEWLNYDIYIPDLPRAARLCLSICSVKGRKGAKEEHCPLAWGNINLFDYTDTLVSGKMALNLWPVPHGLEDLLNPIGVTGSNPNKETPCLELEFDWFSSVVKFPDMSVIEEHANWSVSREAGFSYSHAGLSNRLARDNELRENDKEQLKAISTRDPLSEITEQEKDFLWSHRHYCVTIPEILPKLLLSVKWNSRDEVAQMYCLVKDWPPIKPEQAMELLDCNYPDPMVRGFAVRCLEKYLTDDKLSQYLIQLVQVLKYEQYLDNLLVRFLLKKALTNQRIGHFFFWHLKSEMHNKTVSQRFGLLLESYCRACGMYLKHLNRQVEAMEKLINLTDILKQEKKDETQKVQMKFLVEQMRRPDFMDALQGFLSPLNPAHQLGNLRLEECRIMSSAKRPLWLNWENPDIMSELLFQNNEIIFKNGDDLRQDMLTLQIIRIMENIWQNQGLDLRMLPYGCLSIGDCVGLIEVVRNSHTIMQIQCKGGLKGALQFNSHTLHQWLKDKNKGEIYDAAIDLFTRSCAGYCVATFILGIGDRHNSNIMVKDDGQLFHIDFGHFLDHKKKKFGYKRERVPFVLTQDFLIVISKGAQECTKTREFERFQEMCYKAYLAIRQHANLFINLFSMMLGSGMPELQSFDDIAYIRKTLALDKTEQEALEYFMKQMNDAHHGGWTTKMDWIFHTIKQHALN
Chain of Vascular endothelial growth factor receptor 2 (P35968 whole entry): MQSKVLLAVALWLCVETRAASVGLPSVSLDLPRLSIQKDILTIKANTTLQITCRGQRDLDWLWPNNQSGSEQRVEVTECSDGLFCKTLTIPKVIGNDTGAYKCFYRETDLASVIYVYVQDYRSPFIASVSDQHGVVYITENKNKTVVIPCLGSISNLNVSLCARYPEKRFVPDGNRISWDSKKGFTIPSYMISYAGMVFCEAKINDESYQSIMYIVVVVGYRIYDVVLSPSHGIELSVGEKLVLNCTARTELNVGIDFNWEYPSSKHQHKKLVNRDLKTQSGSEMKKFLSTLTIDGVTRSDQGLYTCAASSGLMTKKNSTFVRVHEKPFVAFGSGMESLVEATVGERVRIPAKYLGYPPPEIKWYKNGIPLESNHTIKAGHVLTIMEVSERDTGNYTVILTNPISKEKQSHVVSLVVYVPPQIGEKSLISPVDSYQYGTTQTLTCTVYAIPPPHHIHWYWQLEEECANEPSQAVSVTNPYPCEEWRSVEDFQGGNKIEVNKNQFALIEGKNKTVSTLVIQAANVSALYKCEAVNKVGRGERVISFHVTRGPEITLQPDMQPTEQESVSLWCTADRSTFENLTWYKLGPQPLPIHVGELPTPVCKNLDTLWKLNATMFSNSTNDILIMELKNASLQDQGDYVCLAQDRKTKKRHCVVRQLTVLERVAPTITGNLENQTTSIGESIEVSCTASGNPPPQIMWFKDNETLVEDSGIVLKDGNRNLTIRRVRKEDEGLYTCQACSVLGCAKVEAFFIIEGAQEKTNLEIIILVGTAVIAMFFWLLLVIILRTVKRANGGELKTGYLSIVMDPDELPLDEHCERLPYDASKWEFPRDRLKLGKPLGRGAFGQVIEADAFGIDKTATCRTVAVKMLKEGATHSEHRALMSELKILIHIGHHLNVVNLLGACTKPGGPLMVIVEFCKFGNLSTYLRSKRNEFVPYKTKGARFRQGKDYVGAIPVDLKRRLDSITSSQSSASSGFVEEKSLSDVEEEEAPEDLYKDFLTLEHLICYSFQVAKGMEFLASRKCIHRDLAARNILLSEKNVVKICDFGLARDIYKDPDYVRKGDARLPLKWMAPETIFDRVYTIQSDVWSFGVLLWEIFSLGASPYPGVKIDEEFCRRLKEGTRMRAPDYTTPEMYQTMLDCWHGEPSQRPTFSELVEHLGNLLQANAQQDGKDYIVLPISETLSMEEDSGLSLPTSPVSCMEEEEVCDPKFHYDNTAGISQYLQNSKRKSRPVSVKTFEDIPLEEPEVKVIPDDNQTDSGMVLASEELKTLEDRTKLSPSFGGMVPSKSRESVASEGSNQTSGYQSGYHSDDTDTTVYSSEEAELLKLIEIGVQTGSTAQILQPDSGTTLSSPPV
Chain of MAP kinase-activated protein kinase 2 (P49137 whole entry): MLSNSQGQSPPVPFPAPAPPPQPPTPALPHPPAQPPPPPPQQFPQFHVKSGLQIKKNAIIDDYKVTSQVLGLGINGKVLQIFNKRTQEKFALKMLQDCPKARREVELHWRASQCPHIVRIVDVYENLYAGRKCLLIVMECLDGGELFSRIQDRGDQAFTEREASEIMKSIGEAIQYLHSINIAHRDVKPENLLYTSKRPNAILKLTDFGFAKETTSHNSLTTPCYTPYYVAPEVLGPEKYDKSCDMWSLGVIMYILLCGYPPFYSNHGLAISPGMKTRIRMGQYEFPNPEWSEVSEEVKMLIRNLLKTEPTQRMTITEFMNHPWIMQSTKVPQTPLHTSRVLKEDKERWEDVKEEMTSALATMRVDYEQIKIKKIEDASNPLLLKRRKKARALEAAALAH
Chain of Dual specificity mitogen-activated protein kinase kinase 1 (Q02750 whole entry): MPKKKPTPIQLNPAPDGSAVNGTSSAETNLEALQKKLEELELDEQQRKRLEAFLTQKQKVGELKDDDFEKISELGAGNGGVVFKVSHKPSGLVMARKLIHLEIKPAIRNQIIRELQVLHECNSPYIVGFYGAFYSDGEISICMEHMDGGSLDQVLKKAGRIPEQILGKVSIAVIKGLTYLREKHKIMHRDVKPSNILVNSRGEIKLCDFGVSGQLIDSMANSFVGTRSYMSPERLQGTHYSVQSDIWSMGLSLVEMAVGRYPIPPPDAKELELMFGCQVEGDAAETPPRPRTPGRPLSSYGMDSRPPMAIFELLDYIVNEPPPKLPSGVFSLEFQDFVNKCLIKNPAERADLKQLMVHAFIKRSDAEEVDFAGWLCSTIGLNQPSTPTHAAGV
Chain of Cyclin-dependent kinase 4 (P11802 whole entry): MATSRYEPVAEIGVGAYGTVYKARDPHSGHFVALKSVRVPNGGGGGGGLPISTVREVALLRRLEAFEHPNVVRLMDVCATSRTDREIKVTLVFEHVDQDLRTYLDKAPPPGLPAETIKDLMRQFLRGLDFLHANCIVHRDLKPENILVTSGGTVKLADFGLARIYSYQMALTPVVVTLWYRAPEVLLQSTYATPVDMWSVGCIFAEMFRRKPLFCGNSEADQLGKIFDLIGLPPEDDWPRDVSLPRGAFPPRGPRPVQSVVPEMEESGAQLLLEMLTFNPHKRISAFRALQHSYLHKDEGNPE
Chain of Tyrosine-protein kinase Lyn (P07948 whole entry): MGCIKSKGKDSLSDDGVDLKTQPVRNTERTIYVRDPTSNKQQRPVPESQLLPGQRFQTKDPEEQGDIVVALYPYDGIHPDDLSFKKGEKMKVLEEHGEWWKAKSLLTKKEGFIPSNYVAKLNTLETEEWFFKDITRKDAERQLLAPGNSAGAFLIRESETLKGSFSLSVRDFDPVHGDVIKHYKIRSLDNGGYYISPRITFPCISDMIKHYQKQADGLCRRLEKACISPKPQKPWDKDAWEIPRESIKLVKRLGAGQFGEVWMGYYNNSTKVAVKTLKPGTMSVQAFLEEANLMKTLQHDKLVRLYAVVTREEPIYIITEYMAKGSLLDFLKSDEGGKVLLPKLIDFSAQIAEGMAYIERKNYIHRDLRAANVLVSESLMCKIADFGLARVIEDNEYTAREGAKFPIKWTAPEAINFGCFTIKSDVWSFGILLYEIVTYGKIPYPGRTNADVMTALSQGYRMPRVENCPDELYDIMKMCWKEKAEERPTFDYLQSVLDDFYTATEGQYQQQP
Chain of Mitogen-activated protein kinase kinase kinase 8 (P41279 whole entry, canonical isoform): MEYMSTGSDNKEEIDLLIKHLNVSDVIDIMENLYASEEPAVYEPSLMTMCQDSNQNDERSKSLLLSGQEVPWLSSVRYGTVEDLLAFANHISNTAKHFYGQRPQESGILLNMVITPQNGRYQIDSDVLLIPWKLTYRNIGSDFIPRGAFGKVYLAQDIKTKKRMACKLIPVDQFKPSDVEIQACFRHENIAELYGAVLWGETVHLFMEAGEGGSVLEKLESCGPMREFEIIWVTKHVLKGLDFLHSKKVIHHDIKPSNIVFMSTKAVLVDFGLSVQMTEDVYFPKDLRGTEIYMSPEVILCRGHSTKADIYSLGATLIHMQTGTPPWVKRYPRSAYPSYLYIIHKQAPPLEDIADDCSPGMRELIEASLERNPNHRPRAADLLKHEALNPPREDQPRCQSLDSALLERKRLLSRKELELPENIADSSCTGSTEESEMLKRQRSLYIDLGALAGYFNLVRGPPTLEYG
Chain of RAC-alpha serine/threonine-protein kinase (P31749 whole entry): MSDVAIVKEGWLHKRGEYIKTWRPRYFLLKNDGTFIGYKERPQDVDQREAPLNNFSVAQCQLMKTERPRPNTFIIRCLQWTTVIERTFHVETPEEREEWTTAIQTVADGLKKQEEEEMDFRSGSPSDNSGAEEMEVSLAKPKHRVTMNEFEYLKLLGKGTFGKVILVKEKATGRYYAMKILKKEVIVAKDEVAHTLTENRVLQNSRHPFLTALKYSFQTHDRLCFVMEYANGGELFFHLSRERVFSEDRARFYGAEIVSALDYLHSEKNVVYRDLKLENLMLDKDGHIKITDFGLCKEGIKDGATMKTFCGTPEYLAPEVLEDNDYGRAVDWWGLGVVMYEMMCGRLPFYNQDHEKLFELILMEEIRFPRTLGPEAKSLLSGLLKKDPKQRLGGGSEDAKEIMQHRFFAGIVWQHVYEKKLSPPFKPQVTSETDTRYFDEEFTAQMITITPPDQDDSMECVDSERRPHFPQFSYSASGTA

Compound	IC50 [1]	IC50 [2]	IC50 [3]	IC50 [4]	IC50 (LNCaP)	IC50 [6]	minimal effective dose [8]	minimal effective dose [9]	IC50 [10]	half-life [11]	IC50 [12]	IC50 [14]	IC50 [17]	IC50 [18]	IC50 [20]	IC50 [21]	IC50 [24]	other results
COC[C@H]1OC(=O)/C(=C/N(C)CCCN(C)C)C2=C(O)C(=O)C3=C([C@H](OC(C)=O)C[C@]4(C)[C@@H](O)CC[C@@H]34)[C@]21C	> 10 µM	> 10 µM	> 200 µM	> 30 µM	0.389 µM	0.064 µM	2.5 mg/kg	< 1.25 mg/kg	> 10 µM	30 min	> 30 µM	> 50 µM	> 10 µM	> 10 µM	> 30 µM	> 40 µM	2.92 µM	Vd [5]: 0.7 L/kg; IC50 [7]: 0.013 µM; IC50 [13]: 8 µM; clearance [15]: 50 mL/min/kg; solubility [16]: > 10000 µg/mL; Activity [19]: Active; IC50 [22]: 0.011 µM; Activity [23]: Active
COC[C@H]1OC(=O)c2coc3c2[C@@]1(C)C1=C(C3=O)[C@@H]2CC[C@H](O)[C@@]2(C)C[C@H]1OC(C)=O	–	–	–	–	1.46 µM	0.0027 µM	–	–	–	4 min	–	–	–	–	–	–	0.193 µM	half-life [25]: 4 min
COC[C@H]1OC(=O)/C(=C/N(CCO)C(C)(C)C)C2=C(O)C(=O)C3=C([C@H](OC(C)=O)C[C@]4(C)[C@@H](O)CC[C@@H]34)[C@]21C	> 10 µM	> 10 µM	> 200 µM	> 30 µM	0.128 µM	1.11 µM	15 mg/kg	7.5 mg/kg	> 10 µM	–	> 30 µM	> 50 µM	> 10 µM	> 10 µM	> 30 µM	> 40 µM	28.6 µM	minimal effective dose [26]: 5 mg/kg; IC50 [27]: > 10 µM

Source: ChEMBL document CHEMBL1143164, “Synthesis and structure-activity relationships of ring-opened 17-hydroxywortmannins: potent phosphoinositide 3-kinase inhibitors with improved properties and anticancer efficacy” (J Med Chem, 2008)
